Compound activity as filed in PubChem BioAssay.
RBBP9 inh = blocks human serine hydrolase RBBP9 | AID 1515 | inhibition, % at 7.94 µM | hit rate 0.2% among 220,000 | O75884 | recombinant RBBP9, FP-Rh probe fluorescence polarization;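 active = inhibition above the campaign mean of all tested compounds plus 3 SD, cut at about 14% in these data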;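 also: plate controls were DMSO wells with RBBP9 for no effect and wells lacking RBBP9 protein for full effect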
Target sequence (O75884 whole entry, looked up): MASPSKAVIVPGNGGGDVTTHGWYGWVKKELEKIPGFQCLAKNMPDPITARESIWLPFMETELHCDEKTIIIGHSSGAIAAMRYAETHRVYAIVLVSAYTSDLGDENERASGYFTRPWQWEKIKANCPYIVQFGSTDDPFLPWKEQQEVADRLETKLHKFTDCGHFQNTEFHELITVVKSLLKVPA
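Controls: DMSO-treated enzyme wells and wells lacking RBBP9 | Material: RBBP9 protein | Technique: Fluorescence polarization | Replication: Single well per compound, no replicates | Buffer or medium: Tris-NaCl-Pluronic buffer, pH 8.0 | Timing: 30 min compound preincubation, 45 min probe labeling, 25 °C | Read-out basis: Percent inhibition from mP, scaled between DMSO and no-protein wells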
PfM18AAP inh-1 = PfM18AAP enzyme inhibition; inhibition, % at 7.35 µM; hit rate 1.2% among 290,000; recombinant PfM18AAP, H-Glu-NHMec fluorogenic cleavage; AID 1822;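 active = inhibition above the campaign mean inhibition over all tested compounds plus 3 SD, cut at about 28% in these data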;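 also: 0% = plate median of test compound wells and 100% = 2 mM ZnCl2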
Runt-CBFb FRET = Runt domain-CBFb interaction inhibition; Cerulean-Runt/Venus-CBFb FRET ratio 530/480, 1 h; inhibition, % at 20 µM; hit rate 0.46% among 220,000; Q01196+Q13951;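 active = inhibition over about 50% at 20 µM in the single-dose screen, limit read from the data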;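 also: 0% = DMSO wells and 100% = excess unlabeled CBFb competitor control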
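test system = Cerulean-Runt domain fusion protein, energy donor | probe or stimulus = Venus-CBFb binding partner, 100 nM | incubation = two 1 h room-temperature incubations shielded from light | detection = fluorescence energy transfer, 422 nm excitation, 530/480 nm emission | measure = loss of energy transfer signal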
Hck Nef HTS = inhibitors of human Hck kinase activated by Nef. P08631. Recombinant Hck-YEEI plus Nef, Z-Lyte FRET kinase assay. inhibition, % at 20 µM. hit rate 0.68% among 220,000. AID 463187;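 active = Hck-Nef kinase inhibition above about 50%, limit read from the data; inactive = inhibition below that limit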;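 also: 0% = DMSO with Hck plus Nef and 100% = Hck alone without Nef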
Runt-SMMHC FRET = inhibitors of human RUNX1 Runt domain binding to CBFb-SMMHC | Q01196+Q13951 | Cerulean-Runt/Venus-CBFb-SMMHC FRET ratio 530/480, 1 h | inhibition, % at 20 µM | hit rate 0.74% among 220,000 | AID 1434;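 active = mean inhibition across duplicate retests at 20 µM reaching about 50%, limit read from the data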;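 also: 0% = DMSO wells and 100% = wells with excess untagged CBFb-SMMHC; inhibitors lower the FRET ratio by blocking Runt binding to CBFb-SMMHC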
RanGTP-Impb inh = disruptors of Ran-importin-beta complex formation – biochemical, FRET, CFP-Ran, YFP-importin-beta, homogeneous, primary screen | cell-free CFP-Ran/YFP-importin-beta FRET ratio | inhibition, % (concentration not given with the values) | hit rate 1.1% among 300,000;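 active = more than half of the replicate wells show a fall in the fluorescence ratio signal beyond about 16%, limit read from the data, passing the limit was not always enough; inconclusive = exactly half of the replicate wells pass the set limit; inactive = fewer than half of replicates pass the limit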;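 also: 0% = DMSO wells and 100% = Ran loaded with GDP instead of GTP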
PfM18AAP inh-2 = confirmation of Plasmodium falciparum M18 aspartyl aminopeptidase inhibitors | shares compounds with PfM18AAP inh-1 | recombinant PfM18AAP, H-Glu-NHMec fluorogenic cleavage | inhibition, % at 7.35 µM | hit rate 28% among 2,400 | AID 2170;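 active = mean inhibition over replicate wells above the hit cutoff set for the earlier primary screen, cut at about 29% in these data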;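 also: 0% = median of test compound wells and 100% = 2 mM ZnCl2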
CTSL1 confirm = Cathepsin L (human) inhibition, confirmation; shares compounds with PfM18AAP inh-1; purified cathepsin L1, Z-Leu-Arg-MCA fluorescence; inhibition, % at 5.96 µM; 2,400 tested, under 10 active;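 active = average inhibition across replicates above the hit cutoff set in the earlier primary screen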;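 also: 0% = median of test compound wells and 100% = Z-Phe-Ala-diazomethylketone 1 µM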
Target sequence (P07711 whole entry, looked up): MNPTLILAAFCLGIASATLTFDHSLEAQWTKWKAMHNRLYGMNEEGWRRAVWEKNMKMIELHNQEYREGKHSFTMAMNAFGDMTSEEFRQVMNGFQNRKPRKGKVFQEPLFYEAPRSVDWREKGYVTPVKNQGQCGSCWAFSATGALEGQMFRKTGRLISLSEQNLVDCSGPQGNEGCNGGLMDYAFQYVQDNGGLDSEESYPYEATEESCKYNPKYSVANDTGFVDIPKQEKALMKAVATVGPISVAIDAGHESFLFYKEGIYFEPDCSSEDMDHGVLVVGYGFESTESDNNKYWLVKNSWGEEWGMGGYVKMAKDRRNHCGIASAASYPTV
* hit, by the source's call; ? = inconclusive; . = not tested or not shown. The list is not random: actives were taken first. Their share in the collection is about 2.9%.

SMILES | RBBP9 inh | PfM18AAP inh-1 | Runt-CBFb FRET | Hck Nef HTS | Runt-SMMHC FRET | RanGTP-Impb inh | PfM18AAP inh-2 | CTSL1 confirm
O=C(NCc1n[nH]c(=S)n1-c1cccc(C(F)(F)F)c1)c1ccco1 | . | 34.5* | . | . | . | -0.4 | -10.2 | -5.2
COC(=O)Nc1nc(Sc2ncc(C(F)(F)F)cc2Cl)n[nH]1 | 1.7 | 69.5* | -0.2 | 3.1 | 2.6 | -11.5 | 70.3* | -0.7
COc1cccc(OCC(=O)Nc2c3c(nn2-c2ccccc2)CS(=O)(=O)C3)c1 | . | 9.8 | . | . | . | 0.9 | . | .
COc1ccccc1-n1c(CNC(=O)c2cccs2)n[nH]c1=S | -10.1 | 36.5* | 1.2 | 14.7 | 4.3 | -1.9 | -10.5 | -7.1
CC(C)(C)OC(=O)N[C@H](Cc1ccccc1)C(=O)N1CCC[C@@H]1C(=O)O | . | -12.6 | . | . | . | ? | . | .
O=C(CNS(=O)(=O)c1c(Cl)cccc1Cl)N1CCCCCC1 | . | -5.3 | . | . | . | ? | . | .
O=C(/C=C1\SC(=O)NC1=O)Nc1ccc(F)cc1 | 4.0 | 35.7* | -2.0 | 5.0 | 1.9 | -1.8 | -55.6 | 7.1
Cc1ccc(NC(=O)CN(C)S(=O)(=O)c2cnc[nH]2)c(C)c1 | . | -8.9 | . | . | . | 2.2 | . | .
COc1cc(-c2nc3ccccn3c2N)ccc1O | . | 17.9 | . | . | . | -3.9 | . | .
COc1ccc(C(=O)Nc2ccc(/C(C)=N/NC(=O)c3ccccc3O)cc2)cc1OC | 8.1 | 36.7* | -1.1 | 4.6 | -2.3 | 6.5 | -52.4 | 8.6
CCN(CC)C(=S)SCC(=O)Nc1nc(=O)c2ccccc2s1 | 0.5 | 32.1* | 12.9 | 2.3 | 1.7 | -0.2 | -53.2 | -9.4
O=C(NC(=S)Nn1cnnc1)c1ccc(F)cc1Cl | . | 78.0* | . | . | . | -3.3 | 54.6* | -3.4
Cc1ccc(/C=N/Nc2nc(Cl)c(Cl)cc2Cl)s1 | -1.4 | 46.0* | -0.2 | 2.6 | 4.2 | -3.0 | -42.3 | -0.9
CN(C)Cc1c(O)ccc2ccccc12 | -5.8 | 7.7 | 7.3 | 2.8 | 0.5 | 0.0 | . | .
CC(=O)Nc1ccc(NC(=O)C(C)OC(=O)/C(C#N)=C/c2ccc(N(C)C)cc2)cc1 (stereo unspecified) | . | . | . | . | . | -44.9 | . | .
CCOc1ccc(C(=O)CN2CCN(S(=O)(=O)c3ccc(F)cc3)CC2)cc1 | -6.9 | -4.6 | -2.0 | 0.3 | 0.9 | -3.4 | . | .
Oc1ccccc1N=Cc1c(O)ccc2ccccc12 | -2.4 | 30.7* | 13.1 | 2.0 | -42.9 | -1.2 | -4.8 | 3.0
CC(C)NC(=O)CN(Cc1ccc(F)cc1)C(=O)CCC(=O)Nc1nccs1 | . | -3.7 | . | . | . | -1.9 | . | .
O=C(CNC(=O)c1ccccn1)N=Nc1c(O)[nH]c2ccccc12 | . | 50.6* | . | . | . | 5.2 | 27.9 | -0.3
Oc1ccc(/C=N/Nc2ccccc2)cc1 | -8.2 | 18.1 | 3.3 | 25.5 | -1.4 | 0.8 | . | .
O=C(CN1CCN(S(=O)(=O)c2ccc(F)cc2)CC1)c1ccc(O)c(O)c1 | 4.5 | 73.0* | 6.3 | 4.3 | 14.3 | 4.7 | 33.9* | 3.6
C/C(Cn1nc([N+](=O)[O-])cc1C)=N\NC(=O)c1ccc(O)cc1O | -0.6 | 40.6* | 4.6 | -0.2 | 0.9 | 7.2 | 3.9 | 5.9
COc1ccc(NC(=S)NNC(=S)Nc2cccc(C(F)(F)F)c2)cc1 | 1.8 | 41.7* | 23.8 | 5.6 | 6.3 | 6.0 | -18.5 | 0.0
CC(C)Cn1c(-c2ccccc2F)n[nH]c1=S | 9.2 | 32.5* | 5.3 | 7.8 | -1.5 | 1.6 | 1.3 | -0.9
CCSc1ccccc1C(=O)Nc1ccc(S(=O)(=O)NC(C)=O)cc1 | 8.9 | 32.0* | 10.0 | 16.6 | 1.3 | 0.9 | -33.4 | 5.1
CCOC(=O)Cc1csc(NC(=O)NC2(C(F)(F)F)Oc3ccccc3O2)n1 | -4.0 | 90.1* | 6.0 | -0.2 | -3.8 | -1.2 | 67.6* | 0.6
COc1cc(N=Nc2ccccc2C(=O)O)ccc1O | -1.5 | 24.1 | 15.9 | 15.7 | -4.8 | -1.1 | . | .
O=C(c1ccc(N2CCCS2(=O)=O)cc1)N1CCN(c2ccccc2)CC1 | . | 2.7 | . | . | . | ? | . | .
COc1ccc(-n2c(O)c(/C=C3\C=Nc4ccccc43)c(=O)[nH]c2=O)cc1 | . | 31.7* | . | . | . | -5.7 | 0.1 | -2.2
Nc1nncn1C(=O)c1ccccc1Cl | -3.4 | 60.4* | -0.6 | 0.4 | 6.5 | ? | 54.5* | -1.2
